Converted amounts (≈) assume the structure as drawn. The source made the active and inactive calls. The calls are words filed in the database; no cut-off is given here.
Legend:
PC-12 [1] = experiment: Induction of neurite outgrowth in rat PC12 cells incubated for 96 hrs by phase contrast microscopy; format: functional, cell-based
Method in brief: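 PC12 cells grown at 37 °C in DMEM with 5% FBS and 5% horse serum, then dissociated with 1 mM EGTA in PBS for 15 min. Seeded at 3 × 10^4 cells/well on poly-L-lysine. After 24 h, switched to 1% FBS/1% HS with test compounds at various concentrations and no NGF, for 96 h. NGF 100 ng/mL served as positive control. Neurite-bearing cells: process ≥ cell-body diameter, as % of ≥100 cells × 3 fields × 6 wells. Triplicate.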

PC-12 [2] = experiment: Stimulation of NGF-mediated neurite outgrowth in rat PC12 cells incubated for 96 hrs by phase contrast microscopy; format: functional, cell-based; settings: for EC50: PC-12, 96 h
Method in brief: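 PC12 cells cultured and dissociated with EGTA as above, then plated on poly-L-lysine at 3 × 10^4 cells/well. After 24 h, exposed for 96 h to 20 ng/mL NGF plus graded compound concentrations in 1% FBS/1% HS. Phase-contrast count of cells with neurites ≥ soma diameter, as % of ≥100 cells per field (3 fields/well, 6 wells/sample). Triplicate runs. EC50 from linear or nonlinear concentration–response regression.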

SMILES | Activity (PC-12 [1]) | Activity (PC-12 [2]) | EC50 (PC-12 [2]) [µg/mL]
C=CC(=C)CC[C@]1(C)[C@H](C)C[C@H](OC)[C@@]2(C=O)C(C=O)=C[C@H](OC(=O)C(C)CC)C[C@@H]12 (stereo partly specified) | inactive | inactive | 
C=CC(=C)CC[C@]1(C)[C@H](C)C[C@H](OC)[C@@]23C(=C[C@H](OC(=O)C(C)CC)C[C@@H]12)[C@@H](OC(=O)CCC)O[C@H]3OC(C)=O (stereo partly specified) | inactive | Dose-dependent effect | 12.7 (≈ 22.6 µM)
C=CC(=C)CC[C@]1(C)[C@H](C)C[C@H](OC)[C@@]23C(=C[C@H](OC(=O)CCC)C[C@@H]12)[C@@H](OC(=O)CCC)O[C@H]3OC(C)=O | inactive | Dose-dependent effect | 20.2 (≈ 36.9 µM)
C=CC(=C)CC[C@]1(C)[C@H](C)C[C@H](OC)[C@@]23C(=C[C@@H](OC(C)=O)C[C@@H]12)[C@@H](OC)O[C@H]3OC(C)=O | inactive | Dose-dependent effect | 2.4 (≈ 5.19 µM)
C=CC(=C)CC[C@]1(C)[C@H]2C[C@H](OC(=O)C(C)CC)C=C3[C@H](OC)O[C@H](OC(C)=O)[C@@]32[C@H](O)C[C@@H]1C (stereo partly specified) [CASEAMEMBRIN B] | inactive | Dose-dependent effect | 7.5 (≈ 15.3 µM)
C=CC(=C)CC[C@]1(C)[C@H](C)CC[C@@]23C(=C[C@H](OC(=O)C(C)CC)C[C@@H]12)[C@@H](OC(=O)CCC)O[C@H]3OC(C)=O (stereo partly specified) | inactive | inactive | 
C=CC(=C)CC[C@]1(C)[C@H](C)CC[C@@]23[C@H](OC(C)=O)O[C@H](OC(C)=O)[C@@H]2CC(=O)C[C@@H]13 | inactive | inactive | 
C=CC(=C)CC[C@]1(C)[C@H](C)C[C@H](OC)[C@@]23C(=CC(=O)C[C@@H]12)[C@@H](OC(C)=O)O[C@H]3OC(C)=O | inactive | Dose-dependent effect | 2.5 (≈ 5.6 µM)
C=CC(=C)CC[C@]1(C)[C@H](C)CC[C@@]23C(=CC(=O)C[C@@H]12)[C@@H](OC(=O)CCC)O[C@H]3OC(C)=O | inactive | inactive | 
C=CC(=C)CC[C@]1(C)[C@H](C)C[C@H](OC)[C@@]23C(=C[C@H](OC(=O)C(C)CC)C[C@@H]12)[C@@H](OC)O[C@H]3OC(C)=O (stereo partly specified) | inactive | Dose-dependent effect | 4 (≈ 7.93 µM)
